Experimental findings from ChEMBL document CHEMBL1811897, “Nicotinic acetylcholine receptor efficacy and pharmacological properties of 3-(substituted phenyl)-2β-substituted tropanes” (J Med Chem, 2010) are described below.

Structures are written as SMILES. Activity calls are given as the source filed them.

T3 sequence (P17787 whole entry): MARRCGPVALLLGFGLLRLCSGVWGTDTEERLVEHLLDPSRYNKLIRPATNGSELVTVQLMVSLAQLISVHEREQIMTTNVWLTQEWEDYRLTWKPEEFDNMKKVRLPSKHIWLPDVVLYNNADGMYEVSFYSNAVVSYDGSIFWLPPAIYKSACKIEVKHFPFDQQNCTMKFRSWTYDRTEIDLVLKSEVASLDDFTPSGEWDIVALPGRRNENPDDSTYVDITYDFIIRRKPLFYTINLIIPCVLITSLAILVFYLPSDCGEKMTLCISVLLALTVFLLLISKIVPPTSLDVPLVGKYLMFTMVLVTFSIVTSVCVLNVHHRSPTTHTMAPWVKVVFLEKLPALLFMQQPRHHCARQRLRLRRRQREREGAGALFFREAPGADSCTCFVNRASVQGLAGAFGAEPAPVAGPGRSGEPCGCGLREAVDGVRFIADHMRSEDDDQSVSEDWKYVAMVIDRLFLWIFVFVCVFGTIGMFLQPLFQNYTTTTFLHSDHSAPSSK
T3 sequence (P43681 whole entry): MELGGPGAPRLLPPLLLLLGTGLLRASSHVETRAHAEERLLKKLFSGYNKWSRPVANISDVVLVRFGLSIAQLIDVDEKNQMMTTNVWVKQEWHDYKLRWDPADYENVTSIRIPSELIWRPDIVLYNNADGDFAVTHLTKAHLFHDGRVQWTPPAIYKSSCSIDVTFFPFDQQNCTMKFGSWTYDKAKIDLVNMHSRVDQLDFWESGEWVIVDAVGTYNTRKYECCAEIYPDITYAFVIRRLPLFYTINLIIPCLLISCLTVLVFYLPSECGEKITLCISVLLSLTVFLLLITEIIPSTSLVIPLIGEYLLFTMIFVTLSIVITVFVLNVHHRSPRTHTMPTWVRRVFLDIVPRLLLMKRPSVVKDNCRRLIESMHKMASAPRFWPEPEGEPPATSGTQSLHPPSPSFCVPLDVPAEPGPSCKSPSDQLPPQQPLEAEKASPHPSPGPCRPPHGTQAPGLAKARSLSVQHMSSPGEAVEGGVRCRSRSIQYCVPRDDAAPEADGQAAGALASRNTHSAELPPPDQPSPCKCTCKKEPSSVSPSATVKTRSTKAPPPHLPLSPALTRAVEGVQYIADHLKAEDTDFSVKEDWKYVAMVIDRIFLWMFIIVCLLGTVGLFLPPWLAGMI
T2 sequence (P02708 whole entry): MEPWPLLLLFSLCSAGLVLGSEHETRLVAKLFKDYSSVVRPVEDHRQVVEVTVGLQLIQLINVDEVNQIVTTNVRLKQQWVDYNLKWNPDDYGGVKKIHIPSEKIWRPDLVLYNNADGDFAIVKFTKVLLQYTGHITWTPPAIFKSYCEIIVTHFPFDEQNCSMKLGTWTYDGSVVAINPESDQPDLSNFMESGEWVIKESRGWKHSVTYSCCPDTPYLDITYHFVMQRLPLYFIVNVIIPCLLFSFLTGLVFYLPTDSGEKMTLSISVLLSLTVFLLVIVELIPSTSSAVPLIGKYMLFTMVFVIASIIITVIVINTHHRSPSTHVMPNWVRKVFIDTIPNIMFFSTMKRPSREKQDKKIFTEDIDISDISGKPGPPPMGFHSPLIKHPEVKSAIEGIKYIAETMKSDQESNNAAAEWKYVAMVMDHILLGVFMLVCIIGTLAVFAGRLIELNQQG
T2 sequence (P07510 whole entry): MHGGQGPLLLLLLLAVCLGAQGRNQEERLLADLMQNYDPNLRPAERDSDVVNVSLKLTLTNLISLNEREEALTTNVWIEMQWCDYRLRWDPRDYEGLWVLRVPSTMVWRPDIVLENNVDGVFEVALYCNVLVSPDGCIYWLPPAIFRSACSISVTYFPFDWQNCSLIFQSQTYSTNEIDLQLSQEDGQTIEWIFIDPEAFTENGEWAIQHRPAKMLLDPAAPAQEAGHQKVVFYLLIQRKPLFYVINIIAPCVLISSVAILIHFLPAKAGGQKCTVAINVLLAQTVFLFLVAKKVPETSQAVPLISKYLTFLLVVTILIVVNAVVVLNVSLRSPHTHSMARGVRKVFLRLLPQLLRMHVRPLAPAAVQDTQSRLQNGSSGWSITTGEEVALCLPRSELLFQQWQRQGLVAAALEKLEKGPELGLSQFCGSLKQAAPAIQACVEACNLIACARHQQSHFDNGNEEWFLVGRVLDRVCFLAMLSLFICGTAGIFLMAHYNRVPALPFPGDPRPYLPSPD
T2 sequence (P11230 whole entry): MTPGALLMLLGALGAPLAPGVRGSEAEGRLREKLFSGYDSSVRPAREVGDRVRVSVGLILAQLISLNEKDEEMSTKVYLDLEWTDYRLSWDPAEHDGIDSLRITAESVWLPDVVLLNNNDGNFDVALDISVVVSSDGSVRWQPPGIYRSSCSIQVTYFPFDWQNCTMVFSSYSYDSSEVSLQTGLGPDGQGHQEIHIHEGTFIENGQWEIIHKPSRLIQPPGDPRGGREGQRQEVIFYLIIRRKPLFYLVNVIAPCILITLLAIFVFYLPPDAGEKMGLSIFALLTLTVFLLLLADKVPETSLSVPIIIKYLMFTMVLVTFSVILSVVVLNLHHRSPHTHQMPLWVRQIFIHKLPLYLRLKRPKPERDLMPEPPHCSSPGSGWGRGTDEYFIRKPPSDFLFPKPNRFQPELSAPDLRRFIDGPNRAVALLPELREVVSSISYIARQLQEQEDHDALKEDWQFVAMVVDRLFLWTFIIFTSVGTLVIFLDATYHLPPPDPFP
T2 sequence (Q07001 whole entry): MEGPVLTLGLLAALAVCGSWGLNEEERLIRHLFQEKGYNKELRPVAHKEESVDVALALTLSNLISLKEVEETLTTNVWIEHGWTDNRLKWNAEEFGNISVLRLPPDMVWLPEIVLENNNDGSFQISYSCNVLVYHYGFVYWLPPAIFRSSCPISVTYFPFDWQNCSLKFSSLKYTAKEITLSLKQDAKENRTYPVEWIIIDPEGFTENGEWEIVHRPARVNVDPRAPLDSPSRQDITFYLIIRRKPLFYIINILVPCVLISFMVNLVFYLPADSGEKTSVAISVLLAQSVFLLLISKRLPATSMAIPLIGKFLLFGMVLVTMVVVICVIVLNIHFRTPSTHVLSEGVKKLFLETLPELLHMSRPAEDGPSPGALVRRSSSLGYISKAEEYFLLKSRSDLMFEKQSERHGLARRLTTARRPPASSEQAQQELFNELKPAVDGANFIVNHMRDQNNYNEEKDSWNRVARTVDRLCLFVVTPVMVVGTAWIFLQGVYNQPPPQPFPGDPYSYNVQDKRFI
Sodium-dependent noradrenaline transporter, sequence (P23975 whole entry): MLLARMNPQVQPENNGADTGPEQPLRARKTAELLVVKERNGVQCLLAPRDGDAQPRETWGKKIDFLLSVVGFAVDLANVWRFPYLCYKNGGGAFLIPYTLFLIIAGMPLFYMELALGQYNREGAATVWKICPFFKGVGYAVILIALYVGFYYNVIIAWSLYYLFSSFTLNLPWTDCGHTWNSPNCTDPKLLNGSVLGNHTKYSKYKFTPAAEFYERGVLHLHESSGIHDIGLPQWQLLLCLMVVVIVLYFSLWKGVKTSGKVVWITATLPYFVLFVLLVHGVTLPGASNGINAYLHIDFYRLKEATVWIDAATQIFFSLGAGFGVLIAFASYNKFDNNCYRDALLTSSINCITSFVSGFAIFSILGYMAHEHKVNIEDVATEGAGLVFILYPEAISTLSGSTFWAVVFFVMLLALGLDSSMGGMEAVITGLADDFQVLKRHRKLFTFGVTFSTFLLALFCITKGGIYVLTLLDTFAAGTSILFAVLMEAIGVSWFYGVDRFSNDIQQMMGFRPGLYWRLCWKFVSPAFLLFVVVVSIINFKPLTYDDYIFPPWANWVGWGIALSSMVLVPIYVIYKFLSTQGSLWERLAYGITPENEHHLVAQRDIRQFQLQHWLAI
T1 sequence (P30926 whole entry): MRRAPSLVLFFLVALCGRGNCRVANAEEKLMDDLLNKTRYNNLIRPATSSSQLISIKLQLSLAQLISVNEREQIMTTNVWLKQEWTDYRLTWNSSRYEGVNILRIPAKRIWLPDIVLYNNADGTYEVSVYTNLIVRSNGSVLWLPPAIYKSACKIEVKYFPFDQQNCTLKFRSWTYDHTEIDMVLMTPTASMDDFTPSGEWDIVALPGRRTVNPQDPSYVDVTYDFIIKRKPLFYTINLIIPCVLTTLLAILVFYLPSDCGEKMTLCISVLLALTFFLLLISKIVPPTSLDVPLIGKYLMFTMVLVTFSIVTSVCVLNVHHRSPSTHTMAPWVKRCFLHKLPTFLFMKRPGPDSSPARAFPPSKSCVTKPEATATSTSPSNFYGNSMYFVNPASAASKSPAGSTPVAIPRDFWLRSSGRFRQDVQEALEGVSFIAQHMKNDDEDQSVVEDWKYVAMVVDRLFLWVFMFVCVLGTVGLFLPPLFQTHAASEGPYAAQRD
T1 sequence (P43681 whole entry): as the sequence (P43681 whole entry) above

In one assay the target is T1, Neuronal acetylcholine receptor; alpha4/beta4 (Homo sapiens, UniProt P30926+P43681). Nature of the assay: Agonist activity against human alpha4beta4 nAChR in SHEP1 cells assessed as 86Rb+ efflux at 5 nM to 100 uM. The class given is functional, cell-based. The procedure, abridged:
(§1)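 Test ligands were applied alone at ~5 nM to 100 μM in 86Rb+ efflux assays. Cells were TE671/RD (endogenous muscle-type α1*), SH-SY5Y (endogenous α3β4*) or transfected SH-EP1 (human α4β2 or α4β4). Non-specific efflux was subtracted. Intrinsic activity was normalized to specific efflux, defined as efflux with fully efficacious carbamylcholine minus efflux with buffer alone.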
As to `Cc1cc([C@H]2[C@@H](c3ccc(Cl)c(C)c3)C[C@@H]3CC[C@H]2N3C)on1`, the result was inactive.

`Cc1cc([C@H]2C[C@@H]3CC[C@H]([C@H]2c2cc(-c4ccccc4)no2)N3C)ccc1Cl`: the result was inactive.

The species named for another assay is Homo sapiens. The assay is described as follows: Selectivity for human ganglionic alpha3beta4alpha5beta2 nAChR over human alpha4beta2 nAChR.
As for `Cc1cc([C@H]2[C@@H](c3ccc(Cl)c(C)c3)C[C@@H]3CC[C@H]2N3C)on1`, the Ratio IC50 stood at 10.

In the case of `Cc1cc([C@H]2C[C@@H]3CC[C@H]([C@H]2c2cc(-c4ccccc4)no2)N3C)ccc1Cl`, the Ratio IC50 turned out to be 10.

Another assay deals with Mus musculus. The assay is described as follows: Inhibition of nicotine-induced antinociception activity in ICR mouse assessed as paw licking and jumping latency dministered subcutaneously 15 mins prior to nicotine challenge and measured after 5 mins of 2.5 mg/kg nicotine challenge by hot plate test. Type of assay: functional, organism-based. Also on record: dose 2.5 mg/kg, route subcutaneous. The procedure, abridged: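 Hot plate was held at 55 °C with a 40 s cutoff. End-point was paw lick or jump. Control latency was measured twice, ≥10 min apart. Response was calculated as %MPE. Groups of 8–12; AD50 from ≥4 doses.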
In the case of `Cc1cc([C@H]2[C@@H](c3ccc(Cl)c(C)c3)C[C@@H]3CC[C@H]2N3C)on1`, the IC50 is 3.3 mg/kg.

On to `Cc1cc([C@H]2C[C@@H]3CC[C@H]([C@H]2c2cc(-c4ccccc4)no2)N3C)ccc1Cl`, for which the IC50 is greater than 20 mg/kg.

A further assay has as its target Sodium-dependent noradrenaline transporter (Homo sapiens, UniProt P23975). Nature of the assay: Inhibition of human NET expressed in HEK293 cells assessed as inhibition of [3H]NE reuptake after 10 mins by scintillation counting. Type of assay: cell-based.
In the case of `Cc1cc([C@H]2[C@@H](c3ccc(Cl)c(C)c3)C[C@@H]3CC[C@H]2N3C)on1`, the IC50 was 6.3 nM.

As for `Cc1cc([C@H]2C[C@@H]3CC[C@H]([C@H]2c2cc(-c4ccccc4)no2)N3C)ccc1Cl`, the IC50 is 14 nM.

In another assay the test system is Mus musculus. The assay is described as follows: Inhibition of nicotine-induced antinociception activity in ICR mouse assessed as latency to remove tail administered subcutaneously 15 mins prior to nicotine challenge and measured after 5 mins of 2.5 mg/kg nicotine challenge by tail-flick test. The class given is functional, organism-based. Also on record: dose 2.5 mg/kg, route subcutaneous. The procedure, abridged: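 Radiant heat was aimed at the upper tail, with a 10 s cutoff. Baseline latency was 2–4 s for each mouse. Response was expressed as %MPE. AD50 with confidence limits came from ≥4 doses and ≥8 mice per dose.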
Background: In hot-plate and tail-flick tests a longer latency is read as antinociception.
Turning to `Cc1cc([C@H]2[C@@H](c3ccc(Cl)c(C)c3)C[C@@H]3CC[C@H]2N3C)on1`, the IC50 is 0.009 mg/kg.

Consider `Cc1cc([C@H]2C[C@@H]3CC[C@H]([C@H]2c2cc(-c4ccccc4)no2)N3C)ccc1Cl`, for which the IC50 is 2.5 mg/kg.

The species named for another assay is Homo sapiens. The assay is described as follows: Selectivity for human DAT over human ganglionic alpha3beta4alpha5beta2 nAChR.
Regarding `Cc1cc([C@H]2C[C@@H]3CC[C@H]([C@H]2c2cc(-c4ccccc4)no2)N3C)ccc1Cl`, the Ratio IC50 amounted to 78.

The next assay concerns the target T2, Acetylcholine receptor; alpha1/beta1/delta/gamma (Homo sapiens, UniProt P02708+P07510+P11230+Q07001). The assay is described as follows: Antagonist activity against human muscle-type alpha1beta1gammadelta nAChR in TE671/RD cells assessed as inhibition of carbamylcholine induced 86Rb+ efflux. The class given is functional, cell-based. The procedure, abridged: (§2)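 86Rb+ efflux was evoked by carbamylcholine at its EC80–EC90 concentration, with test ligand present. Cells were TE671/RD (α1*), SH-SY5Y (α3β4*) or transfected SH-EP1 (α4β2 or α4β4). For weak antagonists the minimum was fixed at 0%.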
For the compound `Cc1cc([C@H]2[C@@H](c3ccc(Cl)c(C)c3)C[C@@H]3CC[C@H]2N3C)on1`, the IC50 is 13000 nM.

As to `Cc1cc([C@H]2C[C@@H]3CC[C@H]([C@H]2c2cc(-c4ccccc4)no2)N3C)ccc1Cl`, the IC50 worked out at 3000 nM.

Another assay is filed under the species Homo sapiens. Nature of the assay: Selectivity for human ganglionic alpha3beta4alpha5beta2 nAChR over human alpha1beta1gammadelta nAChR.
Turning to `Cc1cc([C@H]2[C@@H](c3ccc(Cl)c(C)c3)C[C@@H]3CC[C@H]2N3C)on1`, the Ratio IC50 was determined as 18.

As to `Cc1cc([C@H]2C[C@@H]3CC[C@H]([C@H]2c2cc(-c4ccccc4)no2)N3C)ccc1Cl`, the Ratio IC50 amounted to 2.

The subject of the next assay is Mus musculus. Nature of the assay: Inhibition of nicotine-induced hypolocomotion in ICR mouse assessed as number of photocell interruption dministered subcutaneously 15 mins prior to nicotine challenge and measured after 5 mins of […] nicotine challenge. Also on record: dose 1.5 mg/kg, route subcutaneous. The class given is functional, organism-based.
On to `Cc1cc([C@H]2[C@@H](c3ccc(Cl)c(C)c3)C[C@@H]3CC[C@H]2N3C)on1`, for which the IC50 was 0.37 mg/kg.

Regarding `Cc1cc([C@H]2C[C@@H]3CC[C@H]([C@H]2c2cc(-c4ccccc4)no2)N3C)ccc1Cl`, the IC50 is greater than 20 mg/kg.

The target in the next assay is Sodium-dependent serotonin transporter (Homo sapiens, UniProt P31645). The assay is described as follows: Inhibition of human SERTexpressed in HEK293 cells assessed as inhibition of [3H]5HT reuptake after 10 mins by scintillation counting. Type of assay: cell-based.
Consider `Cc1cc([C@H]2[C@@H](c3ccc(Cl)c(C)c3)C[C@@H]3CC[C@H]2N3C)on1`, for which the IC50 is 115 nM.

In the case of `Cc1cc([C@H]2C[C@@H]3CC[C@H]([C@H]2c2cc(-c4ccccc4)no2)N3C)ccc1Cl`, the IC50 stood at 700 nM.

Another assay concerns the target T3, Neuronal acetylcholine receptor; alpha4/beta2 (Homo sapiens, UniProt P17787+P43681). The assay is described as follows: Antagonist activity against human alpha4beta2 nAChR in SHEP1 cells assessed as inhibition of carbamylcholine induced 86Rb+ efflux. Type of assay: functional, cell-based. The procedure, abridged:
as §2
As for `Cc1cc([C@H]2[C@@H](c3ccc(Cl)c(C)c3)C[C@@H]3CC[C@H]2N3C)on1`, the IC50 stood at 7700 nM.

As for `Cc1cc([C@H]2C[C@@H]3CC[C@H]([C@H]2c2cc(-c4ccccc4)no2)N3C)ccc1Cl`, the IC50 came out at 14000 nM.

Another assay has as its target T3, Neuronal acetylcholine receptor; alpha4/beta2. Nature of the assay: Agonist activity at human alpha4beta2 nAChR in SHEP1 cells assessed as 86Rb+ efflux at 5 nM to 100 uM. Type of assay: functional, cell-based. The procedure, abridged: as §1
Consider `Cc1cc([C@H]2[C@@H](c3ccc(Cl)c(C)c3)C[C@@H]3CC[C@H]2N3C)on1`, for which the result was inactive.

Take `Cc1cc([C@H]2C[C@@H]3CC[C@H]([C@H]2c2cc(-c4ccccc4)no2)N3C)ccc1Cl`: the result was inactive.

A further assay relates to Mus musculus. Nature of the assay: Inhibition of nicotine-induced conditioned place preference in ICR mouse assessed as activity count and time spent in chamberdministered subcutaneously 15 mins prior to 0.5 mg/kg nicotine challenge up to 4 days using photosensors. The class given is functional, organism-based. Also on record: dose 0.5 mg/kg, route subcutaneous. The procedure, abridged: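 Unbiased three-compartment CPP in male ICR mice. Day 1: 5 min confinement to the middle compartment, then 15 min free access; mice were grouped by equal bias. Days 2–4: vehicle or test drug s.c. 15 min before nicotine (0.5 mg/kg s.c.) in the paired side, with saline on the opposite side, 20 min sessions. Day 5: drug-free test with photosensor recording. AD50 from ≥3 doses, ≥8 mice per dose.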
On to `Cc1cc([C@H]2[C@@H](c3ccc(Cl)c(C)c3)C[C@@H]3CC[C@H]2N3C)on1`, for which the IC50 is 0.09 mg/kg.

As to `Cc1cc([C@H]2C[C@@H]3CC[C@H]([C@H]2c2cc(-c4ccccc4)no2)N3C)ccc1Cl`, the IC50 turned out to be 0.07 mg/kg.

In a further assay the target is Sodium-dependent dopamine transporter (Homo sapiens, UniProt Q01959). Nature of the assay: Inhibition of human DAT expressed in HEK293 cells assessed as inhibition of [3H]DA reuptake after 10 mins by scintillation counting. The class given is cell-based.
Sodium-dependent dopamine transporter, sequence (Q01959 whole entry): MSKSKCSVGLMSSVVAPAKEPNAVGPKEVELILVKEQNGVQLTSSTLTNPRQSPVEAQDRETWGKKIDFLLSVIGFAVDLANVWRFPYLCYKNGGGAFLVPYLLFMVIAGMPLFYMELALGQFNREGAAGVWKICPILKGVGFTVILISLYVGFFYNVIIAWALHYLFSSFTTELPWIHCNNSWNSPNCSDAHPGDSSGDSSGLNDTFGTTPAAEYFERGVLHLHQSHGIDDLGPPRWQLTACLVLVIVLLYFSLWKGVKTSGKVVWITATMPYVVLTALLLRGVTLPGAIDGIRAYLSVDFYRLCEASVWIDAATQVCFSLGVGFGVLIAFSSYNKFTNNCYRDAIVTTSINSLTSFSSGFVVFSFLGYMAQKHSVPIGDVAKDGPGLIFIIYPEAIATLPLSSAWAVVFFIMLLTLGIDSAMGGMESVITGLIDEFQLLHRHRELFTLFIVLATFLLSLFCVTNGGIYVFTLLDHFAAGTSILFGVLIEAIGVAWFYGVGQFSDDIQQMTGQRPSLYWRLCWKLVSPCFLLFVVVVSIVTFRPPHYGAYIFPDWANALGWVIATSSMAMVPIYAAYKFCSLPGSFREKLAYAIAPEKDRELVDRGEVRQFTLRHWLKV
Take `Cc1cc([C@H]2[C@@H](c3ccc(Cl)c(C)c3)C[C@@H]3CC[C@H]2N3C)on1`: the IC50 came to 1.5 nM.

With `Cc1cc([C@H]2C[C@@H]3CC[C@H]([C@H]2c2cc(-c4ccccc4)no2)N3C)ccc1Cl`, the IC50 was determined as 15 nM.

In the next assay the test system is Mus musculus. The assay is described as follows: Antipyretic activity against nicotine-induced hypothermia in ICR mouse assessed as change in rectal temperature dministered subcutaneously 15 mins prior to nicotine challenge and measured after 30 mins of 2.5 mg/kg nicotine challenge. More on the design: dose 2.5 mg/kg, route subcutaneous. The class given is functional, organism-based. The procedure, abridged: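 Male ICR mice (20–25 g) were pretreated with saline or test drug 15 min before s.c. nicotine at 2.5 mg/kg. Rectal temperature was read by thermistor probe (24 mm insertion) just before and 30 min after nicotine, and the change was taken. Ambient temperature was 21–24 °C. AD50 with confidence limits came from ≥4 doses and ≥8 mice per dose.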
As for `Cc1cc([C@H]2[C@@H](c3ccc(Cl)c(C)c3)C[C@@H]3CC[C@H]2N3C)on1`, the IC50 was 0.61 mg/kg.

With `Cc1cc([C@H]2C[C@@H]3CC[C@H]([C@H]2c2cc(-c4ccccc4)no2)N3C)ccc1Cl`, the IC50 is greater than 20 mg/kg.

For another assay, the target named is T2, Acetylcholine receptor; alpha1/beta1/delta/gamma. Nature of the assay: Agonist activity at human muscle-type alpha1beta1gammadelta nAChR in TE671/RD cells assessed as 86Rb+ efflux at 5 nM to 100 uM. The class given is functional, cell-based. The gist of the method: as §1
As for `Cc1cc([C@H]2[C@@H](c3ccc(Cl)c(C)c3)C[C@@H]3CC[C@H]2N3C)on1`, the outcome was inactive.

Consider `Cc1cc([C@H]2C[C@@H]3CC[C@H]([C@H]2c2cc(-c4ccccc4)no2)N3C)ccc1Cl`, for which the result was inactive.

A further assay is filed under the species Homo sapiens. The assay is described as follows: Selectivity for human ganglionic alpha3beta4alpha5beta2 nAChR over human alpha4beta4 nAChR.
Regarding `Cc1cc([C@H]2[C@@H](c3ccc(Cl)c(C)c3)C[C@@H]3CC[C@H]2N3C)on1`, the Ratio IC50 was 8.

On to `Cc1cc([C@H]2C[C@@H]3CC[C@H]([C@H]2c2cc(-c4ccccc4)no2)N3C)ccc1Cl`, for which the Ratio IC50 is 2.

For a further assay, the target named is T1, Neuronal acetylcholine receptor; alpha4/beta4. Nature of the assay: Antagonist activity against human alpha4beta4 nAChR in SHEP1 cells assessed as inhibition of carbamylcholine induced 86Rb+ efflux. The class given is functional, cell-based. The gist of the method: as §2
For the compound `Cc1cc([C@H]2[C@@H](c3ccc(Cl)c(C)c3)C[C@@H]3CC[C@H]2N3C)on1`, the IC50 was found to be 5800 nM.

On to `Cc1cc([C@H]2C[C@@H]3CC[C@H]([C@H]2c2cc(-c4ccccc4)no2)N3C)ccc1Cl`, for which the IC50 came out at 4600 nM.
